# Assay results taken from ChEMBL document CHEMBL2040749, “Novel polycyclic 'cage'-1,2-diamines as potential anti-tuberculosis agents” (2012).
# Columns and labels:
# Format in all cases: functional
# [1] = system: Mycobacterium tuberculosis; experiment: Antitubercular activity against multi-drug resistant Mycobacterium tuberculosis after 21 days by BACTEC MGIT 960 method; conditions: 504 h
# How it was run: (§1)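 Compounds dissolved in 100% methanol (10 mg/mL stock), sonicated, filter-sterilised, diluted in sterile water; twofold serial dilutions, working range 8 to 0.125 µg/mL. Strains grown in Middlebrook 7H9 + OADC at 37 °C; inoculum adjusted to McFarland 1, diluted tenfold to 10^5 CFU/mL into MGIT tubes. Drug-free control received a 1:100 inoculum. MIC is the lowest dilution negative when the control turns positive. Triplicate.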
# [2] = system: Mycobacterium tuberculosis; experiment: Antitubercular activity against extensively drug-resistant Mycobacterium tuberculosis after 21 days by BACTEC MGIT 960 method; conditions: 504 h; how it was run: as §1
# [3] = system: Mycobacterium tuberculosis; experiment: Ratio of SQ109 MIC to compound MIC for multi-drug resistant Mycobacterium tuberculosis
# [4] = system: Mycobacterium tuberculosis; experiment: Ratio of SQ109 MIC to compound MIC for extensively drug-resistant Mycobacterium tuberculosis
Compound,MIC [1] [µg/mL],MIC [2] [µg/mL],Ratio [3],Ratio [4]
CC(C)=CCC/C(C)=C/CNCC(=O)N[C@]12O[C@H]3C4C5CC(C6C5C3C61)C42 (mixture of isomers),4,8,–,–
CC(C)=CCC/C(C)=C/CNCCNC1C2CC3CC(C2)CC1C3.Cl.Cl (stereo not drawn),2,4,–,–
CC(C)=CCC/C(C)=C/CNCCN[C@@H]1C2C3CC4C5C3C1C5[C@@H](O)C42.Cl.Cl (mixture of isomers),2,4,–,–
CC(C)=CCC/C(C)=C/CNCCN[C@@H]1C2C3CC4C5C3CC2C5C41.Cl.Cl (mixture of isomers),4,8,–,–
CC(C)=CCC/C(C)=C/CNCCN1[C@H]2C3C4CC5C6C4C2C6[C@@]1(O)C53.Cl.Cl (mixture of isomers),2,4,–,–
CC(C)=CCC/C(C)=C/CNC(=O)CN1[C@H]2C3C4CC5C6C4C2C6[C@@]1(O)C53 (mixture of isomers),4,8,–,–
CC(C)=CCC/C(C)=C/CNCCNC1C2C3CC4C5CC(C42)C1C53.Cl.Cl (racemic),1,2,2,2
CC(C)=CCC/C(C)=C/CNCCN[C@]12O[C@H]3C4C5CC(C6C5C3C61)C42.Cl.Cl (mixture of isomers),2,4,–,–
